# Laboratory results published in ChEMBL document CHEMBL2029214, “Radiosynthesis and evaluation of an (18)F-labeled positron emission tomography (PET) radioligand for brain histamine subtype-3 receptors based on a nonimidazole 2-aminoethylbenzofuran chemotype” (J Med Chem, 2012).
# Columns and labels:
# [1] = tested on: Brain; experiment: Drug uptake in FVB mouse whole brain at 73+/-29 uCi, iv administered 30 mins post-(R)-(4-fluorophenyl)(2-(2-(2-methylpyrrolidin-1-yl)ethyl)benzofuran-5-yl)methanone treatment measured at 90 mins by PET imaging; assay type: ADME, organism-based; conditions: in vivo, 1.5 h
# Summary of the method: (§1)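 Dynamic microPET ran 120 min with frames of 20 s to 20 min, without attenuation or scatter correction. Decay-corrected whole-brain curves expressed as SUV = (%ID/cm3) × (g body weight).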
# [2] = tested on: Striatum; experiment: Drug uptake in rhesus monkey striatum at 3.91+/-0.46 mCi, iv at 180 mins by PET imaging; assay type: ADME, organism-based, Macaca mulatta; conditions: in vivo, 3 h
# Summary of the method: (§2)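 Male rhesus monkeys (7.3 ± 0.8 kg; n = 4 baseline), ketamine 10 mg/kg i.m. then 1.5% isoflurane in O2. […] [18F]ligand given i.v. Focus 220 microPET, 180 min (one scan 120 min), 45 frames 30 s–5 min, scatter/attenuation corrected, decay-corrected; template-normalized regions; uptake as SUV.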
# [3] = tested on: Brain; experiment: Drug uptake in FVB mouse whole brain at 73+/-29 uCi, iv at 90 mins by PET imaging; assay type: ADME, organism-based; conditions: in vivo, 1.5 h; summary of the method: as §1
# [4] = Drug uptake in rhesus monkey thalamus at 3.91+/-0.46 mCi, iv administered 30 mins post-(R)-(4-fluorophenyl)(2-(2-(2-methylpyrrolidin-1-yl)ethyl)benzofuran-5-yl)methanone treatment measured up to 180 mins by PET imaging; assay type: ADME, organism-based, Macaca mulatta; conditions: in vivo; summary of the method: as §2
# [5] = tested on: Hippocampus; experiment: Drug uptake in rhesus monkey hippocampus at 3.91+/-0.46 mCi, iv administered 30 mins post-(R)-(4-fluorophenyl)(2-(2-(2-methylpyrrolidin-1-yl)ethyl)benzofuran-5-yl)methanone treatment measured up to 180 mins by PET imaging; assay type: ADME, organism-based, Macaca mulatta; conditions: in vivo; summary of the method: as §2
# [6] = tested on: Plasma; experiment: Drug metabolism in rhesus monkey plasma assessed as decrease in unchanged compound at 3.87 mCi, iv administered 30 mins post-ciproxifan treatment by radio-HPLC; assay type: ADME, organism-based, Macaca mulatta; conditions: in vivo, 0.5 h
# [7] = tested on: Striatum; experiment: Drug uptake in rhesus monkey striatum at 3.91+/-0.46 mCi, iv administered 30 mins post-(R)-(4-fluorophenyl)(2-(2-(2-methylpyrrolidin-1-yl)ethyl)benzofuran-5-yl)methanone treatment measured up to 180 mins by PET imaging; assay type: ADME, organism-based, Macaca mulatta; conditions: in vivo; summary of the method: as §2
# [8] = tested on: Hippocampus; experiment: Drug uptake in rhesus monkey hippocampus at 3.91+/-0.46 mCi, iv at 180 mins by PET imaging; assay type: ADME, organism-based, Macaca mulatta; conditions: in vivo, 3 h; summary of the method: as §2
# [9] = Drug uptake in rhesus monkey skull at 3.91+/-0.46 mCi, iv at 180 mins by PET imaging; assay type: ADME, organism-based, Macaca mulatta; conditions: in vivo, 3 h
# [10] = tested on: Plasma; experiment: Drug metabolism in rhesus monkey plasma assessed as radiometabolite formation at 3.87 mCi, iv administered 30 mins post-ciproxifan treatment by radio-HPLC; assay type: ADME, organism-based, Macaca mulatta; conditions: in vivo, 0.5 h
# [11] = Unbound fraction in rhesus monkey plasma at 3.91+/-0.46 mCi, iv by ultrafiltration; assay type: ADME, organism-based, Macaca mulatta
# Summary of the method: (§3)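 Arterial plasma from monkeys scanned at baseline or 30 min after unlabeled ligand (1.0 mg/kg i.v.) pretreatment; free fraction of [18F]ligand measured by ultrafiltration, each plasma sample in triplicate.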
# [12] = tested on: Brain; experiment: Drug uptake in FVB mouse whole brain at 73+/-29 uCi, iv administered 30 mins post-ciproxifan treatment measured at 4.5 mins by PET imaging; assay type: ADME, organism-based; conditions: in vivo, 0.075 h; summary of the method: as §1
# [13] = Metabolic stability in monkey plasma assessed as compound remaining after 2.5 hrs by radio-HPLC; assay type: ADME, cell-free, Macaca mulatta; conditions: rhesus monkey, read-out: Stability
# Summary of the method: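 Radioligand incubated in monkey plasma in vitro at room temperature for 2.5 h; percent unchanged by reverse-phase radio-HPLC (C18 radial compression, MeOH:H2O:Et3N 85:15:0.1, 2.0 mL/min); n = 6.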
# [14] = Drug uptake in rhesus monkey cerebellum at 3.91+/-0.46 mCi, iv administered 30 mins post-(R)-(4-fluorophenyl)(2-(2-(2-methylpyrrolidin-1-yl)ethyl)benzofuran-5-yl)methanone treatment measured up to 180 mins by PET imaging; assay type: ADME, organism-based, Macaca mulatta; conditions: in vivo
# [15] = Drug uptake in rhesus monkey frontal cortex at 3.91+/-0.46 mCi, iv administered 30 mins post-(R)-(4-fluorophenyl)(2-(2-(2-methylpyrrolidin-1-yl)ethyl)benzofuran-5-yl)methanone treatment measured up to 180 mins by PET imaging; assay type: ADME, organism-based, Macaca mulatta; conditions: in vivo
# [16] = Drug uptake in rhesus monkey thalamus at 3.91+/-0.46 mCi, iv administered 30 mins post-ciproxifan treatment measured at 180 mins by PET imaging; assay type: ADME, organism-based, Macaca mulatta; conditions: in vivo, 3 h; summary of the method: as §2
# [17] = Drug uptake in rhesus monkey cerebellum at 3.91+/-0.46 mCi, iv administered 30 mins post-ciproxifan treatment measured at 180 mins by PET imaging; assay type: ADME, organism-based, Macaca mulatta; conditions: in vivo, 3 h
# [18] = Drug uptake in rhesus monkey skull at 3.91+/-0.46 mCi, iv administered 30 mins post-(R)-(4-fluorophenyl)(2-(2-(2-methylpyrrolidin-1-yl)ethyl)benzofuran-5-yl)methanone treatment measured up to 180 mins by PET imaging; assay type: ADME, organism-based, Macaca mulatta; conditions: in vivo
# [19] = Drug uptake in rhesus monkey frontal cortex at 3.91+/-0.46 mCi, iv administered 30 mins post-ciproxifan treatment measured at 180 mins by PET imaging; assay type: ADME, organism-based, Macaca mulatta; conditions: in vivo, 3 h; summary of the method: as §2
# [20] = Drug uptake in rhesus monkey thalamus at 3.91+/-0.46 mCi, iv at 180 mins by PET imaging; assay type: ADME, organism-based, Macaca mulatta; conditions: in vivo, 3 h; summary of the method: as §2
# [21] = Drug uptake in rhesus monkey cerebellum at 3.91+/-0.46 mCi, iv at 180 mins by PET imaging; assay type: ADME, organism-based, Macaca mulatta; conditions: in vivo, 3 h
# [22] = Unbound fraction in rhesus monkey plasma at 3.91+/-0.46 mCi, iv administered 30 mins post-(R)-(4-fluorophenyl)(2-(2-(2-methylpyrrolidin-1-yl)ethyl)benzofuran-5-yl)methanone treatment by ultrafiltration; assay type: ADME, organism-based, Macaca mulatta; summary of the method: as §3
# [23] = Drug uptake in rhesus monkey frontal cortex at 3.91+/-0.46 mCi, iv at 180 mins by PET imaging; assay type: ADME, organism-based, Macaca mulatta; conditions: in vivo, 3 h; summary of the method: as §2
# [24] = tested on: Brain; experiment: Drug metabolism in rhesus monkey brain assessed as radiodefluorination at 3.91 mCi, iv by PET; conditions: in vivo
# [25] = Drug uptake in rhesus monkey thalamus at 3.91+/-0.46 mCi, iv by PET imaging; assay type: ADME, organism-based, Macaca mulatta; conditions: in vivo; summary of the method: as §2
# [26] = tested on: Plasma; experiment: Drug metabolism in rhesus monkey plasma assessed as radiometabolite formation at 3.87 mCi, iv administered 30 mins post-(R)-(4-fluorophenyl)(2-(2-(2-methylpyrrolidin-1-yl)ethyl)benzofuran-5-yl)methanone treatment by radio-HPLC; assay type: ADME, organism-based, Macaca mulatta; conditions: in vivo, 0.5 h
# [27] = tested on: Striatum; experiment: Drug uptake in rhesus monkey striatum at 3.91+/-0.46 mCi, iv administered 30 mins post-ciproxifan treatment measured at 180 mins by PET imaging; assay type: ADME, organism-based, Macaca mulatta; conditions: in vivo, 3 h; summary of the method: as §2
# [28] = Metabolic stability in monkey whole blood assessed as compound remaining after 2.5 hrs by radio-HPLC; assay type: ADME, tissue-based, Macaca mulatta; conditions: rhesus monkey, read-out: Stability
# Summary of the method: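 [18F]Radioligand was incubated in monkey whole blood at room temperature for 2.5 h in vitro, n = 6. Unchanged fraction was measured by radio-HPLC on reverse-phase C18 in a radial compression module, eluted at 2.0 mL/min with MeOH:H2O:Et3N (85:15:0.1).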
# [29] = tested on: Brain; experiment: Drug uptake in FVB mouse whole brain at 73+/-29 uCi, iv administered 30 mins post-(R)-(2-(2-(2-methylpyrrolidin-1-yl)ethyl)benzofuran-5-yl)(4-nitrophenyl)methanone treatment measured at 90 mins by PET imaging; assay type: ADME, organism-based; conditions: in vivo, 1.5 h; summary of the method: as §1
# [30] = tested on: Plasma; experiment: Drug metabolism in rhesus monkey plasma assessed as decrease in unchanged compound at 3.87 mCi, iv administered 30 mins post-(R)-(4-fluorophenyl)(2-(2-(2-methylpyrrolidin-1-yl)ethyl)benzofuran-5-yl)methanone treatment by radio-HPLC; assay type: ADME, organism-based, Macaca mulatta; conditions: in vivo, 0.5 h
# [31] = tested on: Hippocampus; experiment: Drug uptake in rhesus monkey hippocampus at 3.91+/-0.46 mCi, iv by PET imaging; assay type: ADME, organism-based, Macaca mulatta; conditions: in vivo; summary of the method: as §2
# [32] = tested on: Hippocampus; experiment: Drug uptake in rhesus monkey hippocampus at 3.91+/-0.46 mCi, iv administered 30 mins post-ciproxifan treatment measured at 180 mins by PET imaging; assay type: ADME, organism-based, Macaca mulatta; conditions: in vivo, 3 h; summary of the method: as §2
# [33] = tested on: Plasma; experiment: Drug metabolism in rhesus monkey plasma assessed as radiometabolite formation at 3.87 mCi, iv by radio-HPLC; assay type: ADME, organism-based, Macaca mulatta; conditions: in vivo
# [34] = tested on: Plasma; experiment: Drug metabolism in rhesus monkey plasma assessed as decrease in unchanged compound at 3.87 mCi, iv by radio-HPLC; assay type: ADME, organism-based, Macaca mulatta; conditions: in vivo
smiles,measurement,setting,value
C[C@@H]1CCCN1CCc1cc2cc(C(=O)c3ccc([18F])cc3)ccc2o1,SUV,[1],< 1.2
same,Drug uptake,[2],Not Active
same,SUV,[3],2.3
same,Drug uptake,[4],Not Active
same,Drug uptake,[5],Not Active
same,Drug metabolism,[6],Active
same,Drug uptake,[7],Not Active
same,Drug uptake,[8],Not Active
same,Drug uptake,[9],Not Active
same,Drug metabolism,[10],Active
same,fraction unbound,[11],0.0208
same,SUV,[12],1.98
same,remaining at 2.5 h,[13],99.2%
same,Drug uptake,[14],Not Active
same,Drug uptake,[15],Not Active
same,Drug uptake,[16],Not Active
same,Drug uptake,[17],Active
same,Drug uptake,[18],Not Active
same,Drug uptake,[19],Not Active
same,Drug uptake,[20],Not Active
same,Drug uptake,[21],Not Active
same,fraction unbound at 0.5 h,[22],0.014
same,Drug uptake,[23],Not Active
same,Drug metabolism,[24],Not Active
same,Drug uptake,[25],Active
same,Drug metabolism,[26],Active
same,Drug uptake,[27],Not Active
same,remaining at 2.5 h,[28],98.4%
same,SUV,[29],< 1.2
same,Drug metabolism,[30],Active
same,Drug uptake,[31],Active
same,Drug uptake,[32],Not Active
same,Drug metabolism,[33],Active
same,Drug metabolism,[34],Active
